Assay [1] concerns the target T1, Adenosine receptor A1 (Homo sapiens) (UniProt P30542).
T1 sequence (whole entry): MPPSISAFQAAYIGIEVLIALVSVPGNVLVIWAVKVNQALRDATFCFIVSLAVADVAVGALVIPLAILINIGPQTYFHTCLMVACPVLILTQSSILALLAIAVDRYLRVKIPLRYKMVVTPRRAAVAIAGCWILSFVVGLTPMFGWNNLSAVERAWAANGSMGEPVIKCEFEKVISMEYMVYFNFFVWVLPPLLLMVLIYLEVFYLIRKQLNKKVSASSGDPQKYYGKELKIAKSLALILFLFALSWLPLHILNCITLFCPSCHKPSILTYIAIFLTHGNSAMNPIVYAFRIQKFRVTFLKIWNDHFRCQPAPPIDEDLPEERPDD
Put plainly: Allosteric enhancement of human adenosine A1 receptor expressed in CHO cells assessed as inhibition of CCPA-induced cAMP production at 100 nM after 10 mins. Type of assay: functional, cell-based. The method, boiled down:
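Intact hA1CHO cells (10⁶/mL) in phosphate buffer with adenosine deaminase 1.0 IU/mL and Ro 20-1724 0.5 mM, preincubated 10 min at 37 °C. Compound 100 nM plus CCPA 1 pM added for 10 min, then forskolin 1 μM for 5 min. Stopped with cold 6% TCA, ether-extracted. cAMP measured by [3H]-cAMP competition with adrenal binding protein (4 °C, 150 min). pmol/10⁶ cells, mean ± SEM of three.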

In assay [2] the target is T1, Adenosine receptor A1 (Homo sapiens). Description: Displacement of [3H]DPCPX from human adenosine A1 receptor expressed in CHO cells at 10 uM after 120 mins by scintillation counting. In general terms: Displacement assays read how much labelled ligand stays bound in the presence of the test substance.
Assay [3] addresses Adenosine receptor A2a (Homo sapiens) (UniProt P29274). Put plainly: Displacement of [3H]ZM 241385 from human adenosine A2A receptor expressed in CHO cells at 10 uM after 60 mins by scintillation counting. The format is cell-based. The method, boiled down:
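hA2ACHO membranes in 50 mM Tris HCl, 10 mM MgCl2, pH 7.4, 4 °C for 60 min. [3H]ZM 241385 given as 1 nM in methods and 2 nM in table footnote. Compound at 10 μM from 100-fold DMSO stock, 1% DMSO final. Nonspecific binding with 1 μM ZM 241385. Filtration and scintillation counting. Percent inhibition of control specific binding, ±SEM, n=3.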

The target of assay [4] is T2, Adenosine receptor A3 (Homo sapiens) (UniProt P0DMS8).
T2 sequence (whole entry): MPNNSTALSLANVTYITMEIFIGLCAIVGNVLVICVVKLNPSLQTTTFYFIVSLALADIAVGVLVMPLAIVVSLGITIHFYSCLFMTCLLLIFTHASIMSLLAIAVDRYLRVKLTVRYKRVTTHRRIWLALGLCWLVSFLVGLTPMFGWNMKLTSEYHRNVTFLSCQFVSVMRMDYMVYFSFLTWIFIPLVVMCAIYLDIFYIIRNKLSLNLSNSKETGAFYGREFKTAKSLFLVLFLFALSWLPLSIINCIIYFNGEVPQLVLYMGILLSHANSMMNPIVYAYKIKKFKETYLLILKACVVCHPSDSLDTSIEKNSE
Description: Displacement of [3H]MRE-3008-F20 from human adenosine A3 receptor expressed in CHO cells at 10 uM after 120 mins by scintillation counting.

The target in assay [5] is T1, Adenosine receptor A1 (Homo sapiens). Put plainly: Allosteric enhancement of human adenosine A1 receptor expressed in CHO cells assessed as inhibition of forskolin-induced cAMP production at 10 uM after 10 mins. Type of assay: functional, cell-based. The method, boiled down:
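Whole hA1CHO cells (10⁶/mL) preincubated 10 min at 37 °C in phosphate buffer with adenosine deaminase (1.0 IU/mL) and Ro 20-1724 (0.5 mM). Compound alone at 10 μM for a further 10 min; forskolin 1 μM for 5 min. TCA stop, ether extraction, cAMP by [3H]-cAMP protein-binding competition assay. Expressed as pmol/10⁶ cells; mean ± SEM, three experiments.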
For orientation: Changes in cAMP serve as a functional read-out for many G protein-coupled receptors.

Assay [6] has the same target. Put plainly: Allosteric enhancement of human adenosine A1 receptor expressed in CHO cells assessed as increase of CCPA Ki at 10 uM after 90 mins by [3H]DPCPX radioligand binding assay. The format is cell-based. The procedure, abridged: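 hA1CHO membranes (50 mM Tris-HCl, pH 7.4, adenosine deaminase-treated). [3H]DPCPX 1 nM competed by CCPA (0.01 nM–1 μM) with or without test compound at 10 μM. Triplicate, 90 min at 25 °C. Nonspecific binding taken with 1 μM DPCPX. Filtration, then scintillation counting. Ki by Cheng–Prusoff. Shift = Ki(CCPA)/Ki(CCPA+enhancer). Mean ± SEM, n=3.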

Assay [7] has the same target. Put plainly: Allosteric enhancement of human adenosine A1 receptor expressed in CHO cells assessed as increase of [3H]CCPA Bmax at 10 uM after 90 mins. The format is cell-based. The procedure, abridged:
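Saturation of [3H]CCPA (0.05–20 nM) on hA1CHO membranes in 50 mM Tris-HCl, pH 7.4, with or without compound at final 10 μM. Triplicate, 25 °C, 90 min. Nonspecific binding defined with 1 μM R-PIA. Filter-bound radioactivity counted. KD and Bmax fitted by weighted nonlinear least squares; Bmax shift versus control. Mean ± SEM, n=3.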

Each structure is given as a SMILES string.

The values below come from ChEMBL document CHEMBL2417436, “Synthesis and biological effects of novel 2-amino-3-(4-chlorobenzoyl)-4-substituted thiophenes as allosteric enhancers of the A1 adenosine receptor” (Eur J Med Chem, 2013).

Chain of Adenosine receptor A2a (Homo sapiens) (P29274 whole entry): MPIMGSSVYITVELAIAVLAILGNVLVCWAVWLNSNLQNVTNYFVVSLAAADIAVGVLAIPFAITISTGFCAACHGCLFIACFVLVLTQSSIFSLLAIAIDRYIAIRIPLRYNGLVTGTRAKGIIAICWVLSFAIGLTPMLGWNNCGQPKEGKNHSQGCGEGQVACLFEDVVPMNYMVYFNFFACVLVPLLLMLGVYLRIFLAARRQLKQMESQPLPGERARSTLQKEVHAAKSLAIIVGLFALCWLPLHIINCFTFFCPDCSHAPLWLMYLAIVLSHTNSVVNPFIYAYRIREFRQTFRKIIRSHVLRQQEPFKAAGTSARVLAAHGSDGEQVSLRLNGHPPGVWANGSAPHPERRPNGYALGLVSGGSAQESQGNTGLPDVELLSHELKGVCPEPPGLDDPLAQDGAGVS

With `CC(C)N(Cc1c(-c2ccccc2)sc(N)c1C(=O)c1ccc(Cl)cc1)C(C)C`, the inhibition (commonly how much of the control response was suppressed) in assay [1] came out at 12%; in assay [2], 5%; in assay [3], 6%; in assay [4], 11%; in assay [5], 9%. Further, the fold change (FC) in assay [6] turned out to be 1.3; in assay [7], 1.2.
For `CN(Cc1c(-c2ccccc2)sc(N)c1C(=O)c1ccc(Cl)cc1)C(C)(C)C`, the inhibition amounted to 13% in assay [1]; 5% in assay [2]; 1% in assay [3]; 10% in assay [4]; 10% in assay [5]. Further, the fold change (FC) in assay [6] and in assay [7] was 1.3 in each case.
Regarding `CC(C)c1ccc(OCc2csc(N)c2C(=O)c2ccc(Cl)cc2)cc1`, the inhibition is 18% in assay [1]; 3% in assay [2]; 1% in assay [3]; 9% in assay [4]; 15% in assay [5]. Further, the fold change (FC) was found to be 1.5 in assay [6] and 1.8 in assay [7].
Turning to `Nc1scc(COc2ccccc2)c1C(=O)c1ccc(Cl)cc1`, the inhibition was 11% in assay [1]; 1% in assay [2]; 0% in assay [3]; 2% in assay [4]; 9% in assay [5]. Also, the figures for the fold change (FC) in assay [6] and in assay [7] were 1.2 and 1.3, respectively.
Regarding `C=CCN(CC=C)Cc1c(-c2ccccc2)sc(N)c1C(=O)c1ccc(Cl)cc1`, the inhibition in assay [1] amounted to 34%; in assay [2] it was 3%; in assay [3], 1%; in assay [4] it was 5%; in assay [5], 36%. In addition, the fold change (FC) worked out at 3.9 in assay [6] and 4.2 in assay [7].
For the compound `Cc1ccc2c(c1)CC1CN(Cc3csc(N)c3C(=O)c3ccc(Cl)cc3)CCN21` (configuration not stated), the inhibition in assay [1] turned out to be 13%; in assay [2] it was 6%; in assay [3], 0%; in assay [4], 7%; in assay [5], 3%. The fold change (FC) in assay [6] and in assay [7] was 1 throughout.
As to `CC(C)N(Cc1c(Br)sc(N)c1C(=O)c1ccc(Cl)cc1)C(C)C`, the inhibition in assay [1] is 14%; in assay [2], 1%; in assay [3], 1%; in assay [4] it was 3%; in assay [5] it was 12%. Further, the fold change (FC) is 1.4 in assay [6] and 1.5 in assay [7].
Take `Nc1scc(CN2CCn3c(cc4cc(F)ccc43)C2)c1C(=O)c1ccc(Cl)cc1`: the inhibition in assay [1] came to 65%; in assay [2], 0%; in assay [3], 2%; in assay [4], 5%; in assay [5], 69%. Moreover, the fold change (FC) was 7.2 in assay [6] and 8.2 in assay [7].
`Cn1c2c(c3cc(Cl)ccc31)CN(Cc1csc(N)c1C(=O)c1ccc(Cl)cc1)CC2`: the inhibition in assay [1] turned out to be 28%; in assay [2], 1%; in assay [3], 0%; in assay [4], 1%; in assay [5], 24%. In addition, the fold change (FC) in assay [6] came to 2.6; in assay [7] it was 2.8.
`CC(C)N(Cc1csc(N)c1C(=O)c1ccc(Cl)cc1)C(C)C`: the inhibition in assay [1] turned out to be 14%; in assay [2] it was 1%; in assay [3], 0%; in assay [4] it was 3%; in assay [5], 4%. Also, the fold change (FC) in assay [6] and in assay [7] was 1 in each case.
On to `CN(Cc1csc(N)c1C(=O)c1ccc(Cl)cc1)c1ccc(C(F)(F)F)cc1`, for which the inhibition in assay [1] is 31%; in assay [2], 3%; in assay [3], 0%; in assay [4], 4%; in assay [5], 29%. Further, the figures for the fold change (FC) in assay [6] and in assay [7] were 2.8 and 3.2, respectively.
`Nc1sc(-c2ccccc2)c(CN(C2CCCCC2)C2CCCCC2)c1C(=O)c1ccc(Cl)cc1`: the inhibition amounted to 28% in assay [1]; 6% in assay [2]; 1% in assay [3]; 7% in assay [4]; 31% in assay [5]. Moreover, the values for the fold change (FC) in assay [6] and in assay [7] were 3.2 and 3.5, respectively.
Consider `Cc1ccc2c(c1)OC1(CCN(Cc3csc(N)c3C(=O)c3ccc(Cl)cc3)CC1)O2`, for which the inhibition in assay [1] was 45%; in assay [2], 0%; in assay [3], 3%; in assay [4] it was 6%; in assay [5], 48%. For the same compound, the fold change (FC) amounted to 4.2 in assay [6] and 5.1 in assay [7].
Regarding `CCN(CC)Cc1csc(N)c1C(=O)c1ccc(Cl)cc1`, the inhibition in assay [1] came out at 12%; in assay [2], 0%; in assay [3], 1%; in assay [4] it was 2%; in assay [5], 5%. In addition, the fold change (FC) in assay [6] and in assay [7] was 1 throughout.
In the case of `CN(Cc1csc(N)c1C(=O)c1ccc(Cl)cc1)c1ccc(F)cc1`, the inhibition in assay [1] is 26%; in assay [2], 3%; in assay [3] it was 2%; in assay [4], 4%; in assay [5] it was 28%. Also, the figures for the fold change (FC) in assay [6] and in assay [7] were 3.4 and 3.2, respectively.
On to `CN(Cc1ccccc1)Cc1csc(N)c1C(=O)c1ccc(Cl)cc1`, for which the inhibition was determined as 40% in assay [1]; 1% in assay [2]; 1% in assay [3]; 7% in assay [4]; 42% in assay [5]. Also, the fold change (FC) in assay [6] was 4; in assay [7], 4.4.
Turning to `CCCN(CCC)Cc1c(-c2ccccc2)sc(N)c1C(=O)c1ccc(Cl)cc1`, the inhibition in assay [1] was determined as 29%; in assay [2], 1%; in assay [3] it was 1%; in assay [4] it was 11%; in assay [5], 28%. In addition, the fold change (FC) is 2.5 in assay [6] and 3.1 in assay [7].
Regarding `Nc1scc(CN2CCc3ccccc3C2)c1C(=O)c1ccc(Cl)cc1`, the inhibition came to 43% in assay [1]; 0% in assay [2]; 3% in assay [3]; 1% in assay [4]; 41% in assay [5]. Moreover, the fold change (FC) turned out to be 4.1 in assay [6] and 4.6 in assay [7].
In the case of `Cc1sc(N)c(C(=O)c2cccc(C(F)(F)F)c2)c1C`, the inhibition in assay [1] came out at 20%; in assay [2], 0%; in assay [3], 0%; in assay [5], 18%. The fold change (FC) in assay [6] came to 1.6; in assay [7] it was 1.3.
